Results published in ChEMBL document CHEMBL2440062, “New nucleotide-competitive non-nucleoside inhibitors of terminal deoxynucleotidyl transferase: discovery, characterization, and crystal structure in complex with the target” (J Med Chem, 2013).

What follows are compounds tested on HeLa (assay: Cytotoxicity against TdT-deficient human HeLa cells assessed as growth inhibition after 24 to 48 hrs by MTT assay).
Format: cell-based
In short: (§1)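 MOLT-4 cells were grown in RPMI-1640 and HeLa cells in DMEM, with 10% FCS at 37 °C. Cells were seeded at 10^5 per well, given 24 h to attach, then exposed to compounds (0.1–100 range) for 24 or 48 h. MTT at 1 mg/mL was added for 2 h at 37 °C, formazan was dissolved in DMSO, and absorbance read at 550 nm versus 0.5% DMSO vehicle. IC50 was obtained by regression, in triplicate.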
For CCOC(=O)C(=O)CC(=O)/C=C/c1cn(Cc2ccccc2)c2ccccc12, the IC50 was > 40 µM.
In the case of C/C=C/n1cc(/C=C/C(=O)CC(=O)C(=O)O)c2ccccc21, the IC50 is reported as > 40 µM.
With O=C(/C=C/c1cn(Cc2ccc(Cl)cc2)c2ccccc12)CC(=O)C(=O)O the IC50 was > 40 µM.
CCOC(=O)C(=O)CC(=O)/C=C/c1cc(C(=O)c2ccccc2F)c[nH]1 was tested, and the IC50 was > 40 µM.
In the case of C=C(C)Cn1cc(/C=C/C(=O)CC(=O)C(=O)O)c2ccccc21, the IC50 is reported as 40 µM.
With O=C(/C=C/c1cc(C(=O)c2ccccc2)cn1Cc1ccccc1)CC(=O)C(=O)O the IC50 was > 40 µM.
In the case of CC(C)=Cn1cc(/C=C/C(=O)CC(=O)C(=O)O)c2ccccc21, the IC50 is reported as > 40 µM.
For O=C(/C=C/c1cn(-c2ccccc2)c2ccccc12)CC(=O)C(=O)O, the IC50 was > 40 µM.
In the case of COc1ccc(Cn2cc(/C=C/C(=O)CC(=O)C(=O)O)c3ccccc32)cc1, the IC50 is reported as > 40 µM.
With O=C(/C=C/c1cn(CC(=O)N2CCOCC2)c2ccccc12)CC(=O)C(=O)O the IC50 was > 40 µM.

What follows are compounds tested on MOLT-4 (assay: Cytotoxicity against human MOLT4 cells overexpressing TdT assessed as growth inhibition after 24 to 48 hrs by MTT assay).
Format: functional, cell-based
In short: as §1
In the case of CCOC(=O)C(=O)CC(=O)/C=C/c1cn(Cc2ccccc2)c2ccccc12, the IC50 is reported as > 40 µM.
For C/C=C/n1cc(/C=C/C(=O)CC(=O)C(=O)O)c2ccccc21, the IC50 was > 40 µM.
O=C(/C=C/c1cn(Cc2ccc(Cl)cc2)c2ccccc12)CC(=O)C(=O)O was tested, and the IC50 was 19 µM.
Work on CCOC(=O)C(=O)CC(=O)/C=C/c1cc(C(=O)c2ccccc2F)c[nH]1 yielded an IC50 of 15 µM.
C=C(C)Cn1cc(/C=C/C(=O)CC(=O)C(=O)O)c2ccccc21 was tested, and the IC50 was 40 µM.
With O=C(/C=C/c1cc(C(=O)c2ccccc2)cn1Cc1ccccc1)CC(=O)C(=O)O the IC50 was > 40 µM.
In the case of CC(C)=Cn1cc(/C=C/C(=O)CC(=O)C(=O)O)c2ccccc21, the IC50 is reported as 30 µM.
In the case of O=C(/C=C/c1cn(-c2ccccc2)c2ccccc12)CC(=O)C(=O)O, the IC50 is reported as > 40 µM.
In the case of COc1ccc(Cn2cc(/C=C/C(=O)CC(=O)C(=O)O)c3ccccc32)cc1, the IC50 is reported as > 40 µM.
With O=C(/C=C/c1cn(CC(=O)N2CCOCC2)c2ccccc12)CC(=O)C(=O)O the IC50 was > 40 µM.

Each compound was assayed against DNA polymerase beta (Homo sapiens, UniProt P06746) (assay: Inhibition of human recombinant DNA polymerase beta).
For CCOC(=O)C(=O)CC(=O)/C=C/c1cn(Cc2ccccc2)c2ccccc12, the IC50 was > 40 µM.
For C/C=C/n1cc(/C=C/C(=O)CC(=O)C(=O)O)c2ccccc21, the IC50 was > 40 µM.
In the case of O=C(/C=C/c1cn(Cc2ccc(Cl)cc2)c2ccccc12)CC(=O)C(=O)O, the IC50 is reported as > 40 µM.
In the case of CCOC(=O)C(=O)CC(=O)/C=C/c1cc(C(=O)c2ccccc2F)c[nH]1, the IC50 is reported as > 40 µM.
For C=C(C)Cn1cc(/C=C/C(=O)CC(=O)C(=O)O)c2ccccc21, the IC50 was > 40 µM.
In the case of O=C(/C=C/c1cc(C(=O)c2ccccc2)cn1Cc1ccccc1)CC(=O)C(=O)O, the IC50 is reported as > 40 µM.
In the case of CC(C)=Cn1cc(/C=C/C(=O)CC(=O)C(=O)O)c2ccccc21, the IC50 is reported as > 40 µM.
With O=C(/C=C/c1cn(-c2ccccc2)c2ccccc12)CC(=O)C(=O)O the IC50 was > 40 µM.
In the case of COc1ccc(Cn2cc(/C=C/C(=O)CC(=O)C(=O)O)c3ccccc32)cc1, the IC50 is reported as > 40 µM.
For O=C(/C=C/c1cn(CC(=O)N2CCOCC2)c2ccccc12)CC(=O)C(=O)O, the IC50 was > 40 µM.

The compounds below were run against T1, DNA polymerase lambda (Homo sapiens) (UniProt Q9UGP5) (assay: Inhibition of human recombinant full length DNA polymerase lambda TdT-like activity using [3H]dNTP as substrate after 10 mins by scintillation counting analysis).
T1 sequence (whole entry): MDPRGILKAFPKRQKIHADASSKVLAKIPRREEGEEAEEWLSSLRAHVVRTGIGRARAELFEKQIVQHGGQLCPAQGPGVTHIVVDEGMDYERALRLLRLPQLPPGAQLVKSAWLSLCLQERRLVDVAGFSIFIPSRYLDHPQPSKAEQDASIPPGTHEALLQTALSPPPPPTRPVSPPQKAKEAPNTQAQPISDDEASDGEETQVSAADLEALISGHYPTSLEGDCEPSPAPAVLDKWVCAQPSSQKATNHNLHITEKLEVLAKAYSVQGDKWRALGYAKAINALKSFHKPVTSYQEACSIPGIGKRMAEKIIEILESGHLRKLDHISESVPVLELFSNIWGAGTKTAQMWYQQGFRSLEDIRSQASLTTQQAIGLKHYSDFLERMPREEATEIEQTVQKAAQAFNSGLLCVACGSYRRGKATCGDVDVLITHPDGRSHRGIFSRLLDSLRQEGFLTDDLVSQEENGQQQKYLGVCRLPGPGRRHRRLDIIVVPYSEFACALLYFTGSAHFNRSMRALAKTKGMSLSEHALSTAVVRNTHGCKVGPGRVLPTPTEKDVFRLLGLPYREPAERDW
In short: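 Full-length recombinant human pol λ (>90% pure) was tested for template-independent activity. Acid-insoluble radioactivity was counted, and ID50 came from dose–response fitting.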
In the case of CCOC(=O)C(=O)CC(=O)/C=C/c1cn(Cc2ccccc2)c2ccccc12, the ID50 is reported as > 40 µM.
Work on C/C=C/n1cc(/C=C/C(=O)CC(=O)C(=O)O)c2ccccc21 yielded an ID50 of 10 µM.
For O=C(/C=C/c1cn(Cc2ccc(Cl)cc2)c2ccccc12)CC(=O)C(=O)O, the ID50 was > 40 µM.
CCOC(=O)C(=O)CC(=O)/C=C/c1cc(C(=O)c2ccccc2F)c[nH]1 gave an ID50 of 27 µM.
With C=C(C)Cn1cc(/C=C/C(=O)CC(=O)C(=O)O)c2ccccc21 the ID50 was 40 µM.
Work on O=C(/C=C/c1cc(C(=O)c2ccccc2)cn1Cc1ccccc1)CC(=O)C(=O)O yielded an ID50 of 20 µM.
CC(C)=Cn1cc(/C=C/C(=O)CC(=O)C(=O)O)c2ccccc21 was tested, and the ID50 was 9 µM.
In the case of O=C(/C=C/c1cn(-c2ccccc2)c2ccccc12)CC(=O)C(=O)O, the ID50 is reported as 2 µM.
COc1ccc(Cn2cc(/C=C/C(=O)CC(=O)C(=O)O)c3ccccc32)cc1 was tested, and the ID50 was > 40 µM.
With O=C(/C=C/c1cn(CC(=O)N2CCOCC2)c2ccccc12)CC(=O)C(=O)O the ID50 was 40 µM.

The compounds below were run against T1, DNA polymerase lambda (Homo sapiens) (assay: Inhibition of human recombinant full length DNA polymerase lambda using [3H]dTTP as substrate and 10 poly(dA)/oligo(dT) as template-primer after 15 mins by scintillation counting analysis).
In short: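 Recombinant full-length human pol λ at 50 nM was assayed with 0.2 μM poly(dA)/oligo(dT)10:1 (3′-OH ends) and 5 μM [3H]dTTP (5 Ci/mmol). Incubation was 15 min at 37 °C. TCA precipitates were scintillation counted.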
CCOC(=O)C(=O)CC(=O)/C=C/c1cn(Cc2ccccc2)c2ccccc12 was tested, and the ID50 was > 40 µM.
C/C=C/n1cc(/C=C/C(=O)CC(=O)C(=O)O)c2ccccc21 was tested, and the ID50 was > 40 µM.
With O=C(/C=C/c1cn(Cc2ccc(Cl)cc2)c2ccccc12)CC(=O)C(=O)O the ID50 was > 40 µM.
In the case of CCOC(=O)C(=O)CC(=O)/C=C/c1cc(C(=O)c2ccccc2F)c[nH]1, the ID50 is reported as > 40 µM.
In the case of C=C(C)Cn1cc(/C=C/C(=O)CC(=O)C(=O)O)c2ccccc21, the ID50 is reported as > 40 µM.
In the case of O=C(/C=C/c1cc(C(=O)c2ccccc2)cn1Cc1ccccc1)CC(=O)C(=O)O, the ID50 is reported as > 40 µM.
CC(C)=Cn1cc(/C=C/C(=O)CC(=O)C(=O)O)c2ccccc21 was tested, and the ID50 was > 40 µM.
With O=C(/C=C/c1cn(-c2ccccc2)c2ccccc12)CC(=O)C(=O)O the ID50 was > 50 µM.
In the case of COc1ccc(Cn2cc(/C=C/C(=O)CC(=O)C(=O)O)c3ccccc32)cc1, the ID50 is reported as > 40 µM.
O=C(/C=C/c1cn(CC(=O)N2CCOCC2)c2ccccc12)CC(=O)C(=O)O was tested, and the ID50 was > 40 µM.

Each compound was assayed against DNA nucleotidylexotransferase (Homo sapiens, UniProt P04053) (assay: Inhibition of human recombinant TdT using [3H]dNTP as substrate after 10 mins by scintillation counting analysis).
Chain of DNA nucleotidylexotransferase (P04053 whole entry): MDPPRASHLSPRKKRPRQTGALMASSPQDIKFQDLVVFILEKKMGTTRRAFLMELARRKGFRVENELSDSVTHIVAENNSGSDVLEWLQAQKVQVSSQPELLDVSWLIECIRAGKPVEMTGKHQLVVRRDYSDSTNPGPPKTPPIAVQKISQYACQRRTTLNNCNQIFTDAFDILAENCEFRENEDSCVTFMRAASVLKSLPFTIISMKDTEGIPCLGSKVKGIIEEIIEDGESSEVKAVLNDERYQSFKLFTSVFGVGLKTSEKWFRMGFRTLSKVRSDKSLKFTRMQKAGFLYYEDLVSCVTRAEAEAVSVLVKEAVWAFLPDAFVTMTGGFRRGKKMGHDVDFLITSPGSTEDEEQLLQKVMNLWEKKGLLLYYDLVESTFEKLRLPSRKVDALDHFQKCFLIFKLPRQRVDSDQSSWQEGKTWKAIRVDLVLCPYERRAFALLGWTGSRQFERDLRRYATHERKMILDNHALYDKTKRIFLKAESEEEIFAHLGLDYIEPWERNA
In short: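 TdT was from Trevigen. TCA-precipitated radioactivity was counted. ID50 came from dose–response fitting. For kinetics, DNA or dNTP was varied at increasing inhibitor, and Ki was obtained via Cheng–Prusoff for a competitive model.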
In the case of CCOC(=O)C(=O)CC(=O)/C=C/c1cn(Cc2ccccc2)c2ccccc12, the ID50 is reported as > 40 µM.
Work on C/C=C/n1cc(/C=C/C(=O)CC(=O)C(=O)O)c2ccccc21 yielded an ID50 of 33 µM.
For O=C(/C=C/c1cn(Cc2ccc(Cl)cc2)c2ccccc12)CC(=O)C(=O)O, the ID50 was 10 µM.
CCOC(=O)C(=O)CC(=O)/C=C/c1cc(C(=O)c2ccccc2F)c[nH]1 gave an ID50 of 20 µM.
Work on C=C(C)Cn1cc(/C=C/C(=O)CC(=O)C(=O)O)c2ccccc21 yielded an ID50 of 2.5 µM.
With O=C(/C=C/c1cc(C(=O)c2ccccc2)cn1Cc1ccccc1)CC(=O)C(=O)O the ID50 was 16 µM.
Work on CC(C)=Cn1cc(/C=C/C(=O)CC(=O)C(=O)O)c2ccccc21 yielded an ID50 of 13.8 µM.
For O=C(/C=C/c1cn(-c2ccccc2)c2ccccc12)CC(=O)C(=O)O, the ID50 was 47 µM.
With COc1ccc(Cn2cc(/C=C/C(=O)CC(=O)C(=O)O)c3ccccc32)cc1 the ID50 was 10 µM.
Work on O=C(/C=C/c1cn(CC(=O)N2CCOCC2)c2ccccc12)CC(=O)C(=O)O yielded an ID50 of 24 µM.
